Measured values as given in ChEMBL document CHEMBL1153485, “Synthesis and biological evaluation of novel 1-(4-methoxyphenethyl)-1H-benzimidazole-5-carboxylic acid derivatives and their precursors as antileukemic agents” (Bioorg Med Chem Lett, 2009).
pIC50: −log10 of the molar value. Active and inactive are the calls of the source. No cut-off for these calls is given here.

Experiments:
Format in all cases: functional, cell-based
K562 [1] = assay: Cytotoxicity against human K562 cells at 100 uM within 48 hrs by trypan blue exclusion assay
Method in brief: (§1)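 Leukemic cells treated with derivatives dissolved in DMSO at […]; DMSO-only cells at the amount used for the top concentration served as vehicle control. Viable cells counted by trypan blue at 24 h intervals until stationary phase.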

K562 [2] = assay: Cytotoxicity against human K562 cells
Method in brief: (§2)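 K562 and CEM cells; IC50 values calculated from both trypan blue counting and MTT assays.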

CCRF-CEM [3] = assay: Cytotoxicity against human CEM cells; method in brief: as §2
CCRF-CEM [4] = assay: Cytotoxicity against human CEM cells at 100 uM within 48 hrs by trypan blue exclusion assay; method in brief: as §1
K562 [5] = assay: Cytotoxicity against human K562 cells at 250 uM within 48 hrs by trypan blue exclusion assay; method in brief: as §1
CCRF-CEM [6] = assay: Cytotoxicity against human CEM cells at 250 uM within 48 hrs by trypan blue exclusion assay; method in brief: as §1
K562 [7] = assay: Induction of apoptosis in human K562 cells assessed as DNA strand breakage at 100 uM after 72 hrs using ethidium bromide staining by agarose gel electrophoresis
K562 [8] = assay: Cell cycle arrest in human K562 cells assessed as accumulation at G2/M phase at 1 to 10 uM after 8 to 48 hrs by FACS analysis
Method in brief: (§3)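 K562 cells treated with […] compound, analysed by FACS for cell cycle distribution; DMSO-treated cells as vehicle control.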

K562 [9] = assay: Cell cycle arrest in human K562 cells assessed as accumulation at S phase at 1 to 10 uM after 8 to 48 hrs by FACS analysis; method in brief: as §3
K562 [10] = assay: Induction of apoptosis in human K562 cells assessed as down-regulation of BCL2 protein at 30 uM after 12 hrs by SDS-PAGE
Method in brief: (§4)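 K562 cells treated with […] compound for 12 and 24 h; DMSO-treated cells grown 24 h as vehicle control. Lysates separated by SDS-PAGE, transferred to PVDF, probed with specific primary and secondary antibodies for BAD, BCL2 and PARP.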

K562 [11] = assay: Induction of apoptosis in human K562 cells assessed as upregulation of BAD protein at 30 uM by SDS-PAGE; conditions: TDE = time-dependent effect; method in brief: as §4
K562 [12] = assay: Induction of cell cycle arrest at S phase in human K562 cells assessed as down-regulation of CDK2 at 10 uM after 24 hrs by Western blot analysis
K562 [13] = assay: Induction of cell cycle arrest at G2/M phase in human K562 cells assessed as down-regulation of cyclin B1 at 5 to 10 uM after 24 hrs by Western blot analysis
K562 [14] = assay: Induction of cell cycle arrest at M phase in human K562 cells assessed as reduction in phosphorylated histone H3 level at 10 uM after 24 hrs by Western blot analysis
K562 [15] = assay: Induction of cell cycle arrest at M phase in human K562 cells assessed as reduction in phosphorylated histone H3 level at 5 uM after 24 hrs by Western blot analysis
K562 [16] = assay: Induction of p21 activation in human K562 cells at 5 to 10 uM after 24 hrs by Western blot analysis
K562 [17] = assay: Induction of apoptosis in human K562 cells assessed as DNA strand breakage at 10 uM after 72 hrs using ethidium bromide staining by agarose gel electrophoresis
K562 [18] = assay: Induction of apoptosis in human K562 cells assessed as PARP cleavage at 30 uM after 12 hrs by SDS-PAGE; method in brief: as §4
K562 [19] = assay: Induction of cell cycle arrest in human K562 cells assessed as reduction in PCNA level at 5 to 10 uM after 24 hrs by Western blot analysis

## COC(=O)c1ccc2c(c1)nc(-c1cccc(OC)c1)n2CCc1ccc(OC)cc1
K562 [1]
  Activity: Active
K562 [2]
  pIC50: 3.87
CCRF-CEM [3]
  pIC50: 3.86
CCRF-CEM [4]
  Activity: Active
K562 [5]
  Activity: Active
CCRF-CEM [6]
  Activity: Active

## COc1ccc(CCn2c(-c3c(F)cccc3F)nc3cc(C(=O)O)ccc32)cc1
K562 [2]
  pIC50: 4.10
CCRF-CEM [3]
  pIC50: 4.07

## COc1ccc(CCn2c(-c3ccc(F)c([N+](=O)[O-])c3)nc3cc(C(=O)O)ccc32)cc1
K562 [2]
  pIC50: 3.87
CCRF-CEM [3]
  pIC50: 3.88

## COC(=O)c1ccc2c(c1)nc(-c1ccccc1F)n2CCc1ccc(OC)cc1
K562 [1]
  Activity: Active
K562 [2]
  pIC50: 4.25
CCRF-CEM [3]
  pIC50: 4.26
K562 [7]
  Activity: Active
CCRF-CEM [4]
  Activity: Active
K562 [5]
  Activity: Active
CCRF-CEM [6]
  Activity: Active

## COc1ccc(CCn2c(-c3ccc(Cl)cc3Cl)nc3cc(C(=O)O)ccc32)cc1
K562 [1]
  Activity: Active
K562 [2]
  pIC50: 3.96
CCRF-CEM [3]
  pIC50: 3.99
CCRF-CEM [4]
  Activity: Active
K562 [5]
  Activity: Active
CCRF-CEM [6]
  Activity: Active

## COC(=O)c1ccc2c(c1)nc(-c1ccc(F)c([N+](=O)[O-])c1)n2CCc1ccc(OC)cc1
K562 [1]
  Activity: Active
K562 [2]
  pIC50: 5.52
K562 [8]
  Activity: Active
CCRF-CEM [3]
  pIC50: 5.40
K562 [9]
  Activity: Active
K562 [10]
  Activity: Active
K562 [11]
  Activity: tde
K562 [12]
  Activity: Active
K562 [13]
  Activity: Active
K562 [14]
  Activity: Active
K562 [15]
  Activity: Active
K562 [16]
  Activity: Active
CCRF-CEM [4]
  Activity: Active
K562 [5]
  Activity: Active
K562 [17]
  Activity: Active
CCRF-CEM [6]
  Activity: Active
K562 [18]
  Activity: Active
K562 [19]
  Activity: Active

## COC(=O)c1ccc2c(c1)nc(-c1c(F)cccc1F)n2CCc1ccc(OC)cc1
K562 [1]
  Activity: Active
K562 [2]
  pIC50: 4.08
CCRF-CEM [3]
  pIC50: 4.07
CCRF-CEM [4]
  Activity: Active
K562 [5]
  Activity: Active
CCRF-CEM [6]
  Activity: Active

## COc1ccc(CCn2c(-c3cccc(Br)c3)nc3cc(C(=O)O)ccc32)cc1
K562 [1]
  Activity: Active
K562 [2]
  pIC50: 3.91
CCRF-CEM [3]
  pIC50: 3.92
CCRF-CEM [4]
  Activity: Active
K562 [5]
  Activity: Active
CCRF-CEM [6]
  Activity: Active

## COC(=O)c1ccc2c(c1)nc(-c1ccc(Cl)cc1Cl)n2CCc1ccc(OC)cc1
K562 [2]
  pIC50: < 3.60
CCRF-CEM [3]
  pIC50: < 3.60

## COC(=O)c1ccc2c(c1)nc(-c1ccc([N+](=O)[O-])cc1)n2CCc1ccc(OC)cc1
K562 [2]
  pIC50: 3.92
CCRF-CEM [3]
  pIC50: 3.91

## COC(=O)c1ccc2c(c1)nc(-c1ccc(F)c(N)c1)n2CCc1ccc(OC)cc1
K562 [2]
  pIC50: 4.11
CCRF-CEM [3]
  pIC50: 4.12

## COC(=O)c1ccc2c(c1)nc(-c1ccc(C(C)(C)C)cc1)n2CCc1ccc(OC)cc1
K562 [1]
  Activity: Active
K562 [2]
  pIC50: 4.15
CCRF-CEM [3]
  pIC50: 4.17
CCRF-CEM [4]
  Activity: Active
K562 [5]
  Activity: Active
CCRF-CEM [6]
  Activity: Active

## COc1ccc(CCn2c(-c3ccc(F)c(N)c3)nc3cc(C(=O)O)ccc32)cc1
K562 [2]
  pIC50: 3.74
CCRF-CEM [3]
  pIC50: 3.74

## COc1ccc(CCn2c(-c3cccc(OC)c3)nc3cc(C(=O)O)ccc32)cc1
K562 [2]
  pIC50: 3.70
CCRF-CEM [3]
  pIC50: 3.71

## COc1ccc(CCn2c(-c3ccccc3)nc3cc(C(=O)O)ccc32)cc1
K562 [2]
  pIC50: < 3.60
CCRF-CEM [3]
  pIC50: < 3.60

## COc1ccc(CCn2c(-c3ccc([N+](=O)[O-])cc3)nc3cc(C(=O)O)ccc32)cc1
K562 [2]
  pIC50: 3.60
CCRF-CEM [3]
  pIC50: 3.61

## COc1ccc(CCn2c(-c3ccc(C(C)(C)C)cc3)nc3cc(C(=O)O)ccc32)cc1
K562 [2]
  pIC50: 4.40
CCRF-CEM [3]
  pIC50: 4.38
K562 [7]
  Activity: Active

## COC(=O)c1ccc2c(c1)nc(-c1ccccc1)n2CCc1ccc(OC)cc1
K562 [1]
  Activity: Active
K562 [2]
  pIC50: 4.19
CCRF-CEM [3]
  pIC50: 4.19
CCRF-CEM [4]
  Activity: Active
K562 [5]
  Activity: Active
CCRF-CEM [6]
  Activity: Active

## COC(=O)c1ccc2c(c1)nc(-c1cccc(Br)c1)n2CCc1ccc(OC)cc1
K562 [2]
  pIC50: < 3.60
CCRF-CEM [3]
  pIC50: < 3.60

## COc1ccc(CCn2c(-c3ccccc3F)nc3cc(C(=O)O)ccc32)cc1
K562 [2]
  pIC50: 3.62
CCRF-CEM [3]
  pIC50: 3.61

## COC(=O)c1ccc2c(c1)nc(-c1ccc(N)cc1)n2CCc1ccc(OC)cc1
K562 [2]
  pIC50: 3.74
CCRF-CEM [3]
  pIC50: 3.76

## COc1ccc(CCn2c(-c3ccc(N)cc3)nc3cc(C(=O)O)ccc32)cc1
K562 [2]
  pIC50: < 3.60
CCRF-CEM [3]
  pIC50: < 3.60
